# The list is not random: actives were taken first. Their share in the collection is about 2%.
# Myeloid diff MLP – myeloid differentiation induction | calls only at 10 µM | ER-HoxA9 myeloid progenitors, lysozyme-GFP differentiation, flow cytometry | AID 624256 | 1% of 360,000 active;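 active means normalized GFP-positive differentiation at or above the plate's own cutoff, the solvent-only control mean plus 3 SD; inconclusive means no clear call, values can overlap the other calls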;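 further: cells exposed to compound for four days before flow analysis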
# T cell HTS – modulates CD8 T cell binding to vesicles | 2C CD8+ T cell-vesicle binding, flow cytometry; active compounds read low | response (vesicle binding), % at 7 µM | 0.068% of 330,000 active | AID 2052;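 active means response, share of CD8 T cells binding vesicles, and their 90th percentile fluorescence all below set limits, cut at about 80% in these data, passing the limit was not always enough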;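 further: values below 100% mean blocked vesicle binding to the CD8+ T cells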
#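 Material: murine 2C transgenic CD8+ T lymphocytes / Also added: QL9-peptide-loaded Drosophila micro-vesicles bearing Ld, ICAM-1 and B7-1 / Schedule: binding step 1.5 h, 37 °C, antibody labelling 20 min, ice / Signal: flow cytometry, PE anti-B7-1 (FL2) versus Alexa647 anti-CD8 (FL8), PFA-fixed / Evaluation: percent CD8+ FL2 mean versus row control / Benchmarks: naked versus QL9-loaded vesicles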
# GAA850 FXN act – increases GAA850 frataxin promoter reporter activity; HEK293 lucGAA850 FXN promoter luciferase reporter, 24 h; percent of 10 µM SAHA response; activation, % at 6 µM; 0.56% of 360,000 active;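 active means activation above the average of all compounds screened plus 3 SD, cutoff fixed separately per campaign, cut at about 7.5% in these data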;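 further: 0% = DMSO wells and 100% = 10 µM SAHA wells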
# NR2E3 ag-1 – agonists of human nuclear receptor NR2E3; Q9Y5X4; GST-NR2E3/biotin-RetCOR TR-FRET, 1536-well; inhibition of corepressor binding, % at 4.78 µM; 0.12% of 320,000 active;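 active means percent inhibition above the cutoff of mean plus 3 SD of all tested compounds, set per screening campaign, cut at about 20% in these data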;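 further: 0% = DMSO wells and 100% = biotin wells as full block of FRET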
#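 System: GST-tagged NR2E3 plus biotinylated RetCOR corepressor; Amount: 1.35 nM GST-tagged NR2E3 final; Dosing: single nominal compound dose of 4.8 µM; Schedule: 5 h incubation at 4 °C; Technique: TR-FRET with europium anti-GST and streptavidin-D2, 340 nm excitation; Controls: biotin wells as high control, 0.6% DMSO wells as low control.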
# NR2E3 ag-2 – human photoreceptor-specific nuclear receptor agonism | CHO-S Gal4-NCOR/VP16-NR2E3 two-hybrid, luciferase | inhibition of corepressor binding, % at 3.98 µM | AID 602229 | 0.35% of 360,000 active;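 active means inhibition above the mean of all tested compounds plus 3 SD, cut at about 70% in these data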;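 further: 0% = DMSO with NR2E3 transfected cells and 100% = cells lacking NR2E3 construct; higher means lower luciferase signal from less NR2E3 corepressor binding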
# NR2E3 agonist cf – confirmation of human NR2E3 nuclear receptor agonists; shares compounds with NR2E3 ag-1; cell-free NR2E3 corepressor release, TR-FRET, 5 h; activation (reported as inhibition), % at 3.98 µM; 39% of 360 active; AID 2379; in the data active means activation above about 20%
# PPARg-NCOR2 ctr – releases PPARgamma from NCOR2 in NR2E3 counter-screen. shares compounds with NR2E3 ag-1. TR-FRET PPARg-NCOR2 coregulator interaction, biochemical. inhibition, % at 3.98 µM. 45% of 360 active. AID 504787; in the data active means inhibition above about 20%;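 further: 0% = DMSO vehicle and 100% = wells without protein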
# * marks the source's active call; other numbers are inactive results; i = inactive; ? = inconclusive; nt = no result shown.
SMILES,Myeloid diff MLP,T cell HTS,GAA850 FXN act,NR2E3 ag-1,NR2E3 ag-2,NR2E3 agonist cf,PPARg-NCOR2 ctr
C[C@H](NC(N)=O)C(=O)Nc1ccc2c(c1)OCO2,i,220,2,3,-10,nt,nt
Fc1ccccc1NC(=S)N1CCN(Cc2ccc3c(c2)OCO3)CC1,i,338,1,3,-14,nt,nt
COc1ccc(S(=O)(=O)NCC2CCCO2)cc1Cl (stereo not given),i,327,0,4,-9,nt,nt
CCN(CC)S(=O)(=O)c1cc(C(=O)OCC(=O)Nc2cccc(S(=O)(=O)N(C)C)c2)ccc1F,i,238,0,22*,1,-6,-6
COc1ccc(N2C[C@H](CSC)[C@@H](CC(=O)Nc3ccc(Br)cc3)C2=O)cc1,i,nt,-1,nt,-15,nt,nt
OCCCNc1ncnc2c1ncn2[C@H]1CN(Cc2ccc3c(c2)OCO3)C[C@@H](CO)O1,i,nt,-1,nt,9,nt,nt
CCOC(=O)c1ccc(Oc2cn[nH]c2-c2ccc(O)cc2O)cc1,i,366,-1,-2,12,nt,nt
CCn1ccnc1CN(C)C(=O)c1cc(COc2ccccc2SC)on1,i,225,5,0,-136,nt,nt
O=[N+]([O-])c1ccc(S(=O)(=O)CC(CN2CCCCC2)N2CCCCC2)cc1 (stereo not given),i,805,5,3,7,nt,nt
CC(=O)c1sc2nc(SCC(=O)NCCc3ccccc3)[nH]c(=O)c2c1C,?,216,5,32*,10,13,20*
C=C1C(=O)C2=CC1CCC(=O)C1(C)CCC(OC(C)=O)C(C)(C)C1CC2O (stereo not given),?,nt,-13,nt,43,nt,nt
OC[C@@H]1CN(CCN2CCOCC2)C[C@H](n2cnc3c(NC4CCCC4)ncnc32)O1,i,nt,1,nt,3,nt,nt
COc1cc(/C=C2/C(=O)N(c3ccc([N+](=O)[O-])cc3)N=C2N2CCOCC2)ccc1O,i,212,-1,29*,1,-5,48*
C[C@H](CO)N1C[C@H](C)[C@H](CN(C)S(C)(=O)=O)OCc2ccccc2-c2c(n(C)c3ccccc23)C1=O,i,nt,0,nt,6,nt,nt
C[C@@H](c1ccccc1)N1C[C@@H](COCc2ccccc2)Oc2cc(N3CCC[C@H]3C(N)=O)ccc2S1(=O)=O,i,nt,nt,nt,-8,nt,nt
COc1cccc2cc(C(=O)C3=C(O)C(=O)N(CCN4CCOCC4)C3c3cccc(Cl)c3)oc12 (stereo not given),i,605,1,28*,-10,13,17
CCN1CCN(c2ncnc3c2nnn3Cc2ccccc2)CC1,i,326,1,-2,-4,nt,nt
COc1ccccc1NC(=O)N1CCC(NC(=O)C2CCCCC2)CC1,i,453,0,32*,-8,-12,-4
COC(=O)c1ccc(CC2(C)C(=O)Nc3ccc(OC(F)(F)F)cc32)o1 (stereo not given),i,nt,2,nt,7,nt,nt
CN(Cc1ccccc1)C(=O)c1ccc(NC(=O)C2CCN(C(=O)OC(C)(C)C)CC2)cc1,i,600,-4,nt,4,nt,nt
CC(C)c1nc2sc3c(=O)[nH]c(=S)[nH]c3c2c2c1CCCC2,i,284,0,24*,-19,45*,44*
CN(C(=O)c1ccc(NC(=O)Cc2ccc(NC(=O)C3CCN(C(=O)C4CCCC4)CC3)cc2)cc1)C1CC1,i,597,-1,25*,16,15,-5
Cc1ccc(O)c(C2=Nc3ccccc3N=C(c3ccco3)C2)c1,i,177,2,30*,-50,4,19
COC(=O)c1ccc(C2C(C(=O)c3cc4ccccc4o3)=C(O)C(=O)N2c2cc(C)on2)cc1 (stereo not given),i,260,0,23*,-9,32*,27*
COc1cc2oc(=O)c(Br)c(C)c2c(OC)c1OC,i,451,0,20*,-11,8,6
SMILES,Myeloid diff MLP,T cell HTS,GAA850 FXN act,NR2E3 ag-1,NR2E3 ag-2,NR2E3 agonist cf,PPARg-NCOR2 ctr
O=S(=O)(Nc1nc2cc3c(cc2nc1Cl)OCCO3)c1ccccc1,i,253,0,30*,-17,11,14
CCc1c(C(=O)O)[nH]c2ccc(Br)cc12,i,466,1,43*,-2,41*,30*
O=C(Nc1ccc(F)c(Cl)c1)[C@@H]1O[C@H](CO)[C@H](O)[C@H](O)[C@H]1O,i,nt,1,nt,-4,nt,nt
Cc1ccc(NC(=O)c2ccc3nc(N4CCOCC4)sc3c2)c(Cl)c1,i,802,1,-12,-91,nt,nt
CCCCNC(=O)CCc1nc2cccnc2n1Cc1ccc(OC)cc1,i,300,2,2,1,nt,nt
Cc1cc(N2C(=O)C(O)=C(C(=O)c3cc4ccccc4o3)C2c2cccc(Br)c2)no1 (stereo not given),i,160,0,38*,31,48*,46*
Cc1cccc(C)c1NC(=O)C(c1ccc(C(F)(F)F)cc1)n1c(=O)c(-c2cc3ccccc3[nH]2)nc2ccccc21 (stereo not given),i,nt,nt,nt,nt,nt,nt
COc1cc(C2C(C(=O)c3cc4ccccc4o3)=C(O)C(=O)N2c2cc(C)on2)cc(OC)c1OC (stereo not given),i,274,0,30*,-6,35*,34*
COc1ccc(-n2c(=S)[nH]c3c(oc4ccccc43)c2=O)cc1,i,169,1,53*,-35,39*,38*
CC(C)NC(=O)C1(C)CCCN1Cc1ccccc1C#N (stereo not given),i,nt,1,nt,4,nt,nt
C[C@@H]1CN([C@@H](C)CO)C(=O)c2cc(N(C)C)ccc2O[C@@H](C)CCCCO[C@@H]1CN(C)Cc1ccc2c(c1)OCO2,i,nt,-8,nt,-17,nt,nt
CC(C)CCOc1ccc(C(=O)NN2C(=O)NC3(CCCCC3)C2=O)cc1,i,544,1,0,-9,nt,nt
COc1cccc(CNC(=O)CCCn2c(=S)[nH]c3cc4c(cc3c2=O)OCO4)c1,i,373,0,26*,-2,31*,36*
COc1cccc(C2C(C(=O)c3cc4ccccc4o3)=C(O)C(=O)N2c2cc(C)on2)c1OC (stereo not given),i,171,-2,24*,0,25*,18
O=C(O)CCc1ccc(-c2ccc(Br)cc2)o1,i,204,1,35*,-58,36*,32*
